Data from PMC10170627 (RSC Chemical Biology, 2023).
Starred links: 1 amine or outer side, 2 acyl side, 3 side chain; linkers in the order of their positions; H or OH if unused. Positions of bridges follow the written chain, without caps; N, C: chain ends. Non-standard residues stand in square brackets, D forms with d. Residues, ends and D or L forms follow the SMILES beside them. Chains are numbered I, II in the order given. Actinocin(9to1) = Cc1c2oc3c(C)ccc(C(=O)[*:1])c3nc-2c(C(=O)[*:2])c(N)c1=O; NMeV = CN[C@H](C(=O)O)C(C)C; Sar = CNCC(=O)O

Tests used:
E. coli BL21(DE3) [1] = experiment: Bacterial cytological profiling; format: cell-based, Escherichia coli
E. coli BL21(DE3) [2] = experiment: Bacteria growth inhibition; format: cell-based, Escherichia coli; conditions: 0-100 μM, 16 h
Outline: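 MIC taken as the lowest test compound concentration at which no bacterial growth was observed.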

NCI 60-cell line panel = NCI 60-cell line panel COMPARE analysis; format: cell-based; conditions: five-dose data, Standard Agents GI50 library; 48 h
NPM1 = experiment: Nucleophosmin; format: cell-based, human; conditions: A549; 24 h; 5 nM actinomycin D, 5 μM cisplatin, 5 μM compound 1
HL-60 = conditions: read-out: IC50 (St. dev.) HL-60; ref prior work (footnote d); cited from earlier work
HEL299 = experiment: Cell cytotoxicity; format: cell-based; conditions: read-out: IC50 (St. dev.) HEL299; 72 h; triplicate
Outline: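 Healthy lung fibroblasts were treated with each test compound. IC50 is the average of triplicate measurements, reported with standard deviation. Selectivity index is the HEL299 IC50 divided by the A549 IC50.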

DU145 spheroids = experiment: Cytotoxicity in DU145 spheroids; format: cell-based; conditions: read-out: IC50 (St. dev.) DU145 spheroids; 72 h; triplicate
[3] = tested on: HeLa parental and XPA knockout cells; experiment: HeLa parental and XPA knockout cytotoxicity; format: cell-based; conditions: 72 h
E. coli DNA gyrase = E. coli DNA gyrase (Escherichia coli, UniProt P0AES4+P0AES6); experiment: Inhibition of DNA gyrase activity; format: biochemical; conditions: positive control
Chain of E. coli DNA gyrase (P0AES4 whole entry, one chain of several): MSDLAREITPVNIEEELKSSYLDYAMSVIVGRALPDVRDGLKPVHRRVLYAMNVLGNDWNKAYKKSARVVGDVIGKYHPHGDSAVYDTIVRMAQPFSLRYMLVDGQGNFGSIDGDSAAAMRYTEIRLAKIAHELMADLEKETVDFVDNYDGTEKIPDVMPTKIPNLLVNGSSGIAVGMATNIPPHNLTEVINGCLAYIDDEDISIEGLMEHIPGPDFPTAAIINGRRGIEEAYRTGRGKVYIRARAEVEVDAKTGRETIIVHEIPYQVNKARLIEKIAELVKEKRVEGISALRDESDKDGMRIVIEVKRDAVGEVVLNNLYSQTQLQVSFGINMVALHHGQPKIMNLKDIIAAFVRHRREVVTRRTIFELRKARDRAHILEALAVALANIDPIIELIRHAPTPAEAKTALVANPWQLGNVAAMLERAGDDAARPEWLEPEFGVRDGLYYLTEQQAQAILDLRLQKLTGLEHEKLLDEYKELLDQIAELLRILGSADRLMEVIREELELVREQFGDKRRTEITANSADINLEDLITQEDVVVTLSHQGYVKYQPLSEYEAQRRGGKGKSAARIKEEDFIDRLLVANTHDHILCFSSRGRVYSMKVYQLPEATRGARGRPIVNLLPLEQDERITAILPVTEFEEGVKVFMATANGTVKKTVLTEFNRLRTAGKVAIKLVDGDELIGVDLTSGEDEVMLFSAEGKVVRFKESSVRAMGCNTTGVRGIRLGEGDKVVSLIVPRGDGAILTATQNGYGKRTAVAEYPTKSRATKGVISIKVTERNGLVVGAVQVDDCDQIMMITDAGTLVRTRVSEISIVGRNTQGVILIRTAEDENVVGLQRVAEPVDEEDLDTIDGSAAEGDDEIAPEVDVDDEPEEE

SMILES | bacterial growth inhibition (E. coli BL21(DE3) [2]) | COMPARE correlation (Pearson correlation coefficient) to compound 2 (NCI 60-cell line panel) | further results
CC(=O)O[C@H]1C(=O)[C@@]2(C)[C@H]([C@H](OC(=O)c3ccccc3)[C@]3(O)C[C@H](OC(=O)[C@H](O)[C@@H](NC(=O)c4ccccc4)c4ccccc4)C(C)=C1C3(C)C)[C@]1(OC(C)=O)CO[C@@H]1C[C@@H]2O [Paclitaxel] | inhibited bacterial growth except for paclitaxel | 0.71 | filamentation (E. coli BL21(DE3) [1]; E. coli): no filament formation
COc1cccc2c1C(=O)c1c(O)c3c(c(O)c1C2=O)C[C@@](O)(C(=O)CO)C[C@@H]3O[C@H]1C[C@H](N)[C@H](O)[C@H](C)O1 [Doxorubicin] | – | 0.55 | –
N.N.O=C([O-])C1(C(=O)[O-])CCC1.[Pt+2] [Carboplatin] | – | 0.12 | –
CO[C@@H]1[C@H](O)C[C@@H](O[C@@H]2C[C@H](Oc3cc4cc5c(c(O)c4c(O)c3C)C(=O)[C@@H](O[C@H]3C[C@@H](O[C@H]4C[C@@H](O[C@H]6C[C@](C)(O)[C@@H](OC(C)=O)[C@H](C)O6)[C@H](O)[C@@H](C)O4)[C@H](O)[C@@H](C)O3)[C@H]([C@H](OC)C(=O)[C@@H](O)[C@@H](C)O)C5)O[C@H](C)[C@@H]2OC(C)=O)O[C@@H]1C [Chromomycin A3] | – | 0.85 | –
CC[C@]1(O)C[C@@H]2CN(CCc3c([nH]c4ccccc34)[C@@](C(=O)OC)(c3cc4c(cc3OC)N(C)[C@H]3[C@@](O)(C(=O)OC)[C@H](OC(C)=O)[C@]5(CC)C=CCN6CC[C@]43[C@@H]65)C2)C1 [Vinblastine] | – | 0.64 | –
N.N.[Cl][Pt][Cl] [Cisplatin] | inhibited bacterial growth | −0.16 | NPM1 distribution phenotype (NPM1): Smaller changes in NPM1 distribution; IC50 (HL-60): 3.1 µM; IC50 (HEL299): 3.05 µM; IC50 (DU145 spheroids): 5.28 µM; average filament length (E. coli BL21(DE3) [1]; E. coli treated at the MIC, 24 h): 53 μm; sensitization of XPA knockout versus parental HeLa [3]: 4 fold
COc1cc([C@@H]2c3cc4c(cc3[C@@H](O[C@@H]3O[C@@H]5CO[C@@H](C)O[C@H]5[C@H](O)[C@H]3O)[C@H]3COC(=O)[C@H]23)OCO4)cc(OC)c1O [Etoposide] | – | 0.39 | –
Cc1c2oc3c(C)ccc(C(=O)N[C@@H]4C(=O)N[C@H](C(C)C)C(=O)N5CCC[C@H]5C(=O)N(C)CC(=O)N(C)[C@@H](C(C)C)C(=O)O[C@@H]4C)c3nc-2c(C(=O)N[C@@H]2C(=O)N[C@H](C(C)C)C(=O)N3CCC[C@H]3C(=O)N(C)CC(=O)N(C)[C@@H](C(C)C)C(=O)O[C@@H]2C)c(N)c1=O [Actinomycin D] (I: T[dV]P[Sar][NMeV] / II: T[dV]P[Sar][NMeV]; ester I:1-I:C, II:1-II:C; linker I:N-II:N via Actinocin(9to1)) | – | 0.69 | NPM1 distribution phenotype (NPM1): delocalized NPM1 phenotype
O=C(O)c1cn(C2CC2)c2cc(N3CCNCC3)c(F)cc2c1=O [Ciprofloxacin] | – | – | concentration at which the supercoiled form was lost (E. coli DNA gyrase): 0.75 µM
CN(C)[C@@H]1C(O)=C(C(N)=O)C(=O)[C@@]2(O)C(O)=C3C(=O)c4c(O)cccc4[C@@](C)(O)[C@H]3C[C@@H]12 [tetracycline] | inhibited bacterial growth | – | –
CO[C@H]1/C=C/O[C@@]2(C)Oc3c(C)c(O)c4c(O)c(c(/C=N/N5CCN(C)CC5)c(O)c4c3C2=O)NC(=O)/C(C)=C\C=C\[C@H](C)[C@H](O)[C@@H](C)[C@@H](O)[C@@H](C)[C@H](OC(C)=O)[C@@H]1C [rifampicin] | inhibited bacterial growth | – | –
